Data taken from ChEMBL document CHEMBL1144441, “Identification of a novel cardenolide (2''-oxovoruscharin) from Calotropis procera and the hemisynthesis of novel derivatives displaying potent in vitro antitumor activities and high in vivo tolerance: structure-activity relationship analyses” (J Med Chem, 2005).

Legend:
[1] = In vitro cytotoxic activity against human C32 cancer cell lines after 3 days of culture; format: functional
Procedure, shortened: (§1)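 MTT overall-growth panel across 57 human cancer lines. Cells were plated for 24 h at 10 000–40 000 cells/mL, depending on cell type. Drugs were given at nine concentrations, 10^-9 to 10^-5 M in semilog steps, for 3 days. Absorbance was read at 570 nm with a 630 nm reference, in sextuplicate. Surviving cells are expressed as % of untreated control (100%).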

T-24 = experiment: In vitro cytotoxic activity against human T24 cancer cell lines after 3 days of culture; format: functional
Procedure, shortened: (§2)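 Human cancer cell lines, seeded 10 000–40 000 cells/mL and plated for 24 h, then exposed 72 h to nine drug concentrations from 10^-9 to 10^-5 M in semilog steps. Overall growth read by MTT reduction to formazan, absorbance at 570 nm (reference 630 nm). Sextuplicate wells; IC50 is the concentration reducing overall growth by 50% versus untreated control.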

A204 = experiment: In vitro cytotoxic activity against human A204 cancer cell lines after 3 days of culture; format: functional; procedure, shortened: as §1
A-427 = experiment: In vitro cytotoxic activity against human A427 cancer cell lines after 3 days of culture; format: functional; procedure, shortened: as §1
A549 = experiment: In vitro cytotoxic activity against human A549 cancer cell lines after 3 days of culture; format: functional; procedure, shortened: as §1
ACHN = experiment: In vitro cytotoxic activity against human ACHN cancer cell lines after 3 days of culture; format: functional; procedure, shortened: as §1
FaDu = experiment: In vitro cytotoxic activity against human FaDu cancer cell lines after 3 days of culture; format: functional; procedure, shortened: as §1
[2] = In vitro cytotoxic activity against human G361 cancer cell lines after 3 days of culture; format: functional; procedure, shortened: as §1
HT-29 = experiment: In vitro cytotoxic activity against human HT-29 cancer cell lines after 3 days of culture; format: functional; procedure, shortened: as §1
ZR-75-1 = experiment: In vitro cytotoxic activity against human ZR-75-1 cancer cell lines after 3 days of culture; format: functional; procedure, shortened: as §2
Malme-3M = experiment: In vitro cytotoxic activity against human MALME-3M cancer cell lines after 3 days of culture; format: functional; procedure, shortened: as §1
[3] = In vitro cytotoxic activity against human […] cancer cell lines after 3 days of culture; format: functional; procedure, shortened: as §1
[4] = In vitro cytotoxic activity against human SK-LMS-1 cancer cell lines after 3 days of culture; format: functional; procedure, shortened: as §1
[5] = In vitro cytotoxic activity against human SK-UT-1B cancer cell lines after 3 days of culture; format: functional; procedure, shortened: as §2
SK-MEL-28 = experiment: In vitro cytotoxic activity against human SKMEL-28 cancer cell lines after 3 days of culture; format: functional; procedure, shortened: as §2
LoVo = experiment: In vitro cytotoxic activity against human LoVo cancer cell lines after 3 days of culture; format: functional; procedure, shortened: as §1
PC-3 = experiment: In vitro cytotoxic activity against human PC-3 cancer cell lines after 3 days of culture; format: functional; procedure, shortened: as §1
T98G = experiment: In vitro cytotoxic activity against human T98G cancer cell lines after 3 days of culture; format: functional; procedure, shortened: as §2
WiDr = experiment: In vitro cytotoxic activity against human WiDr cancer cell lines after 3 days of culture; format: functional; procedure, shortened: as §2
[6] = In vitro cytotoxic activity against human 769-P cancer cell lines after 3 days of culture; format: functional; procedure, shortened: as §1
786-0 = experiment: In vitro cytotoxic activity against human 786-O cancer cell lines after 3 days of culture; format: functional; procedure, shortened: as §1
A498 = experiment: In vitro cytotoxic activity against human A-498 cancer cell lines after 3 days of culture; format: functional; procedure, shortened: as §1
BT-20 = experiment: In vitro cytotoxic activity against human BT-20 cancer cell lines after 3 days of culture; format: functional; procedure, shortened: as §1
DLD-1 = experiment: In vitro cytotoxic activity against human DLD-1 cancer cell lines after 3 days of culture; format: functional; procedure, shortened: as §1
DU-145 = experiment: In vitro cytotoxic activity against human DU145 cancer cell lines after 3 days of culture; format: functional; procedure, shortened: as §1
LNCaP = experiment: In vitro cytotoxic activity against human LNCaP cancer cell lines after 3 days of culture; format: functional; procedure, shortened: as §1
[7] = In vitro cytotoxic activity against human SCC-9 cancer cell lines after 3 days of culture; format: functional; procedure, shortened: as §1
[8] = In vitro cytotoxic activity against human SW948 cancer cell lines after 3 days of culture; format: functional; procedure, shortened: as §2
T47D = experiment: In vitro cytotoxic activity against human T-47D cancer cell lines after 3 days of culture; format: functional; procedure, shortened: as §2
[9] = In vitro cytotoxic activity against human AL-12T cancer cell lines after 3 days of culture; format: functional; procedure, shortened: as §1
BXPC-3 = experiment: In vitro cytotoxic activity against human BxPC-3 cancer cell lines after 3 days of culture; format: functional; procedure, shortened: as §1
CAKI-2 = experiment: In vitro cytotoxic activity against human CAKI-2 cancer cell lines after 3 days of culture; format: functional; procedure, shortened: as §1
HCT-15 = experiment: In vitro cytotoxic activity against human HCT-15 cancer cell lines after 3 days of culture; format: functional; procedure, shortened: as §1
[10] = In vitro cytotoxic activity against human HT144 cancer cell lines after 3 days of culture; format: functional; procedure, shortened: as §1
HT-1080 = experiment: In vitro cytotoxic activity against human HT1080 cancer cell lines after 3 days of culture; format: functional; procedure, shortened: as §1
[11] = In vitro cytotoxic activity against human Hs 174.T cancer cell lines after 3 days of culture; format: functional; procedure, shortened: as §1
MES-SA = experiment: In vitro cytotoxic activity against human MES-SA cancer cell lines after 3 days of culture; format: functional; procedure, shortened: as §1
PANC-1 = experiment: In vitro cytotoxic activity against human Panc-1 cancer cell lines after 3 days of culture; format: functional; procedure, shortened: as §1
U-87 MG = experiment: In vitro cytotoxic activity against human U87MG cancer cell lines after 3 days of culture; format: functional, U-87MG ATCC; procedure, shortened: as §2
[12] = In vitro cytotoxic activity against human Capan-2 cancer cell lines after 3 days of culture; format: functional; procedure, shortened: as §1
HT1197 = experiment: In vitro cytotoxic activity against human HT1197 cancer cell lines after 3 days of culture; format: functional; procedure, shortened: as §1
U373 MG = experiment: In vitro cytotoxic activity against human U-373MG cancer cell lines after 3 days of culture; format: functional, U-373MG ATCC; procedure, shortened: as §2
[13] = In vitro cytotoxic activity against human Hs 766.T cancer cell lines after 3 days of culture; Activity expressed as log IC50; format: functional
Procedure, shortened: (§3)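 Adherent human cancer cell lines seeded at 10 000 to 40 000 cells/mL (depending on cell type) and left 24 h before treatment. Nine concentrations, 10^-9 to 10^-5 M in semilog steps, for 72 h. Growth measured by MTT reduction to formazan, absorbance 570 nm (reference 630 nm). Sextuplicate wells. IC50 is the concentration giving 50% lower overall growth than control.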

[14] = In vitro cytotoxic activity against human SW1088 cancer cell lines after 3 days of culture; Activity expressed as log IC50; format: functional; procedure, shortened: as §3
[15] = In vitro cytotoxic activity against human SW1783 cancer cell lines after 3 days of culture; Activity expressed as log IC50; format: functional; procedure, shortened: as §3
CFPAC-1 = experiment: In vitro cytotoxic activity against human CFPAC-1 cancer cell lines after 3 days of culture; Activity expressed as log IC50; format: functional; procedure, shortened: as §3
[16] = In vitro cytotoxic activity against human Su.86.86 cancer cell lines after 3 days of culture; format: functional; procedure, shortened: as §2
MIA PaCa-2 = experiment: In vitro cytotoxic activity against human MiaPaca-2 cancer cell lines after 3 days of culture; format: functional; procedure, shortened: as §1
MDA-MB-231 = experiment: In vitro cytotoxic activity against human MDA-MB-231 cancer cell lines after 3 days of culture; format: functional; procedure, shortened: as §1
[17] = In vitro cytotoxic activity against human Detroit 562 cancer cell lines after 3 days of culture; format: functional; procedure, shortened: as §1
[18] = In vitro cytotoxic activity against human MCF7HTB-22 cancer cell lines after 3 days of culture; format: functional; procedure, shortened: as §1
H4 = experiment: In vitro cytotoxic activity against human H4 cancer cell lines after 3 days of culture; Activity expressed as log IC50; format: functional; procedure, shortened: as §3
[19] = In vitro cytotoxic activity against human Hs 729 cancer cell lines after 3 days of culture; format: functional; procedure, shortened: as §1
Hs-578T = experiment: In vitro cytotoxic activity against human Hs 578.T cancer cell lines after 3 days of culture; format: functional; procedure, shortened: as §1
[20] = In vitro cytotoxic activity against human Hs 683 cancer cell lines after 3 days of culture; Activity expressed as log IC50; format: functional; procedure, shortened: as §3

## CCc1c2c(nc3ccc(O)cc13)-c1cc3c(c(=O)n1C2)COC(=O)[C@]3(O)CC [7-ETHYL-10-HYDROXYCAMPTOTHECIN]
[1]
  Log IC50: -8.7
T-24
  Log IC50: -8.2
A204
  Log IC50: -7.7
A-427
  Log IC50: -9
A549
  Log IC50: -7.4
ACHN
  Log IC50: -8.3
FaDu
  Log IC50: -8.9
[2]
  Log IC50: -5.6
HT-29
  Log IC50: -7.5
ZR-75-1
  Log IC50: -7.4
Malme-3M
  Log IC50: -5.2
[3]
  Log IC50: -9
[4]
  Log IC50: -6.4
[5]
  Log IC50: -9
SK-MEL-28
  Log IC50: -7.3
LoVo
  Log IC50: -6.4
PC-3
  Log IC50: -6.7
T98G
  Log IC50: -7.3
WiDr
  Log IC50: -6.6
[6]
  Log IC50: -7.9
786-0
  Log IC50: -8.3
A498
  Log IC50: -6.9
BT-20
  Log IC50: -6.5
DLD-1
  Log IC50: -6.8
DU-145
  Log IC50: -9
LNCaP
  Log IC50: -5.5
[7]
  Log IC50: -6.1
[8]
  Log IC50: -7.7
T47D
  Log IC50: -7.3
[9]
  Log IC50: -6.1
BXPC-3
  Log IC50: -7.1
CAKI-2
  Log IC50: -5.3
HCT-15
  Log IC50: -7.1
[10]
  Log IC50: -7.6
HT-1080
  Log IC50: -7.3
[11]
  Log IC50: -6.9
MES-SA
  Log IC50: -7.1
PANC-1
  Log IC50: -5.1
U-87 MG
  Log IC50: -8.1
[12]
  Log IC50: -6.3
HT1197
  Log IC50: -5
U373 MG
  Log IC50: -9
[13]
  Log IC50: -5.6
[14]
  Log IC50: -5.4
[15]
  Log IC50: -7.3
CFPAC-1
  Log IC50: -8.3
[16]
  Log IC50: -6.5
MIA PaCa-2
  Log IC50: -6.6
MDA-MB-231
  Log IC50: -5.3
[17]
  Log IC50: -8
[18]
  Log IC50: -7.5
H4
  Log IC50: -6.5
[19]
  Log IC50: -7.3
Hs-578T
  Log IC50: -6.3
[20]
  Log IC50: -7
